In ChEMBL document CHEMBL2203197, “Design and synthesis of 2-aminothiazole based antimicrobials targeting MRSA” (2012):
In brackets after ≈: the same amount, converted by molar mass.

How the values were obtained:
Assay type in all cases: functional
[1] = tested on: Staphylococcus aureus; assay: Antibacterial activity against methicillin-resistant Staphylococcus aureus RN8175 after 24 hrs by CLSI broth microdilution method; conditions: RN8175, 24 h
Outline: (§1)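 Broth microdilution per CLSI in cation-adjusted Mueller–Hinton broth. Plates were incubated 24 h at 37 °C. MIC was taken as the lowest concentration that inhibited growth, judged by turbidity.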

[2] = tested on: Staphylococcus aureus; assay: Antibacterial activity against methicillin-resistant Staphylococcus aureus USA-300 after 24 hrs by CLSI broth microdilution method; conditions: USA-300, 24 h; outline: as §1
[3] = tested on: Escherichia coli; assay: Antibacterial activity against Escherichia coli C600 N/puc19 after 24 hrs by CLSI broth microdilution method; conditions: C600 N/puc19, 24 h
Outline: (§2)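 Broth microdilution per CLSI in cation-adjusted Mueller–Hinton broth. MIC was taken as the lowest concentration inhibiting visible growth (turbidity).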

[4] = tested on: Staphylococcus aureus; assay: Antibacterial activity against methicillin-resistant Staphylococcus aureus UAMS-1 after 24 hrs by CLSI broth microdilution method; conditions: UAMS-1, 24 h; outline: as §1
[5] = tested on: Acinetobacter baumannii; assay: Antibacterial activity against Acinetobacter baumannii UNMC 8872 after 24 hrs by CLSI broth microdilution method; conditions: UNMC 8872, 24 h; outline: as §2

SMILES	MIC [1] [µg/mL]	MIC [2] [µg/mL]	MIC [3] [µg/mL]	MIC [4] [µg/mL]	MIC [5] [µg/mL]
Nc1nc(-c2ccc3ccccc3c2)cs1	> 256	> 256	> 256	256 (≈ 1130 µM)	–
COc1ccc(-c2csc(N)n2)cc1	> 256	> 256	> 256	–	–
Nc1nc(-c2cc3ccccc3o2)cs1	> 256	> 256	> 256	256 (≈ 1180 µM)	–
O=S(=O)(Nc1nc(-c2ccccc2Br)cs1)c1ccccc1	32 (≈ 81 µM)	128 (≈ 324 µM)	> 256	–	–
Nc1nc(-c2cccc(-c3cccc(C(=O)O)c3)c2)cs1	> 256	> 256	> 256	–	> 256
Nc1nc(-c2cccc(-c3ccc(C(=O)O)cc3)c2)cs1	> 256	> 256	> 256	–	> 256
COC(=O)c1ccccc1-c1cccc(-c2csc(N)n2)c1	> 256	> 256	> 256	> 256	–
CCOC(=O)COc1cccc(-c2cccc(-c3csc(N)n3)c2)c1	> 256	> 256	> 256	–	–
CCOC(=O)COc1ccc(-c2cccc(-c3csc(N)n3)c2)cc1	256 (≈ 722 µM)	> 256	> 256	–	–
CCOC(=O)CCc1ccc(-c2cccc(-c3csc(N)n3)c2)cc1	256 (≈ 726 µM)	> 256	> 256	–	–
Nc1nc(-c2cccc(-c3cccc(OC(F)(F)F)c3)c2)cs1	4 (≈ 11.9 µM)	8 (≈ 23.8 µM)	> 256	–	–
O=S(=O)(Nc1nc(-c2ccc(Br)cc2)cs1)c1ccccc1	16 (≈ 40.5 µM)	64 (≈ 162 µM)	> 256	–	> 256
CCOC(=O)c1cccc(-c2cccc(-c3csc(N)n3)c2)c1	> 256	> 256	> 256	–	> 256
Nc1nc(-c2ccc(-c3cccc(OC(F)(F)F)c3)cc2)cs1	2 (≈ 5.95 µM)	> 256	> 256	–	–
CCOC(=O)c1cccc(-c2ccccc2-c2csc(N)n2)c1	32 (≈ 98.6 µM)	256 (≈ 789 µM)	> 256	–	> 256
Nc1nc(-c2ccccc2-c2cccc(OC(F)(F)F)c2)cs1	16 (≈ 47.6 µM)	16 (≈ 47.6 µM)	> 256	–	–

SMILES	MIC [1] [µg/mL]	MIC [2] [µg/mL]	MIC [3] [µg/mL]	MIC [4] [µg/mL]	MIC [5] [µg/mL]
CC(=O)OCC1=C(C(=O)O)N2C(=O)[C@@H](NC(=O)c3cccc(-c4csc(N)n4)c3)C2SC1 (stereo not given in full)	16 (≈ 33.7 µM)	256 (≈ 539 µM)	> 256	256 (≈ 539 µM)	–
O=S(=O)(Nc1nc2c(s1)CCCC2)c1cccc(C(F)(F)F)c1	> 256	> 256	> 256	> 256	–
CCOC(=O)c1cccc(-c2ccc3sc(N)nc3c2)c1	> 256	> 256	> 256	> 256	–
Nc1nc2cc(-c3cccc(OC(F)(F)F)c3)ccc2s1	8 (≈ 25.8 µM)	8 (≈ 25.8 µM)	> 256	–	–
Nc1nc2ccc(-c3cccc(OC(F)(F)F)c3)cc2s1	8 (≈ 25.8 µM)	16 (≈ 51.6 µM)	> 256	–	–
Nc1nc(-c2ccc(OC(F)(F)F)cc2)cs1	64 (≈ 246 µM)	64 (≈ 246 µM)	> 256	–	–
Nc1nc(-c2ccc(N3CCOCC3)cc2)cs1	256 (≈ 980 µM)	> 256	> 256	128 (≈ 490 µM)	–
Fc1cccc(Nc2nc(-c3ccc(N4CCOCC4)cc3)cs2)c1	> 256	> 256	> 256	256 (≈ 720 µM)	–
Nc1nc(-c2ccc(N3CCCC3)cc2)cs1	> 256	> 256	> 256	256 (≈ 1040 µM)	–
Fc1cccc(Nc2nc(-c3ccc(N4CCCC4)cc3)cs2)c1	> 256	> 256	> 256	2 (≈ 5.89 µM)	–
Fc1cccc(Nc2nc(-c3cccc(Br)c3)cs2)c1	4 (≈ 11.5 µM)	4 (≈ 11.5 µM)	> 256	2 (≈ 5.73 µM)	–
O=S(=O)(Nc1nc(C23CC4CC(CC(C4)C2)C3)cs1)c1cccc(C(F)(F)F)c1	> 256	> 256	> 256	128 (≈ 289 µM)	–
O=S(=O)(Nc1nc(-c2ccccc2F)cs1)c1ccccc1	32 (≈ 95.7 µM)	128 (≈ 383 µM)	> 256	–	–
COC(=O)c1cccc(-c2csc(N)n2)c1	> 256	> 256	> 256	–	–
COC(=O)c1ccc(-c2csc(N)n2)cc1	128 (≈ 546 µM)	> 256	> 256	–	–
CO/N=C(\C(=O)N[C@@H]1C(=O)N2C(C(=O)O)=C(CSc3nc(=O)c(O)nn3C)CS[C@H]12)c1csc(N)n1 [CEFTRIAXONE]	16 (≈ 28.9 µM)	128 (≈ 231 µM)	2 (≈ 3.61 µM)	8 (≈ 14.4 µM)	8 (≈ 14.4 µM)
